Bioassay records as filed in PubChem BioAssay.
GPR7 antag = antagonists of human GPR7 (neuropeptides B/W receptor 1) | P48145 | GPR7-expressing cells, fluorescence antagonist assay | inhibition, % at 4.4 µM | 1.1% of 290,000 active | AID 1861; in the data active = inhibition above about 16%, passing the limit was not always enough;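 also: cells stimulated with the agonist NPW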
TAAR1 agonist = human TAAR1 agonism; Q96RJ0; CHO RD-HGA16 TAAR1, Fluo-8 calcium fluorescence; vehicle wells 0%, saturating PEA agonist 100%; activation, % at 3 µM; 0.99% of 360,000 active;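 active = activation above the mean activation of all test compounds in the run plus 3 SD, cut at about 38% in these data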
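System: CHO RD-HGA16 cells carrying human TAAR1 plus Gα16; Incubation: 17-24 h seeding, 75 min 37 °C dye, 30 min RT; Measured by: Fluo-8 fluorescence, 5 s baseline then 140 s kinetic read; Control set: DMSO and PEA EC100; Replication: single well for each compound.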
TAAR1 antagonist = antagonists of human TAAR1; 1.5% of 360,000 active; inhibition, % at 3 µM; CHO RD-HGA16 TAAR1, Fluo-8 calcium fluorescence, antagonist;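 active = inhibition above a per-plate cutoff, the mean inhibition of test compounds on that plate plus 3 SD, cut at about 49% in these data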
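test system = CHO RD-HGA16 cells bearing hTAAR1 | replication = singlicate | controls = DMSO-only wells and EC80 β-PEA-stimulated wells | reagent = EC80 β-phenethylamine stimulus | read-out basis = percent inhibition of PEA-evoked calcium signal, max/basal emission ratio | schedule = seeding 17-24 h prior, 75-min 37 °C, 30-min RT dye loading | signal = kinetic Fluo-8 calcium fluorescence measurement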
CHO parental Ca = counter-screen for OX1R antagonists: effect in parental CHO cells. parental CHO-K1, ATP-induced calcium, Fluo-8 fluorescence. inhibition, % at 5.6 µM. 0.63% of 330,000 active;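 active = inhibition above that plate's mean sample inhibition plus 3 SD, cut at about 26% in these data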
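Material: parental CHO cells / Compound: single nominal dose of 5.6 µM per compound / Signal: Fluo-8 fluorescence / Replicates: singlicate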
OX1R antag-1 = antagonists of human orexin 1 receptor | inhibition, % at 5 µM | O43613 | CHO/OX1R cells, Fluo-8 calcium fluorescence, orexin A | 0.43% of 330,000 active;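 active = inhibition above its plate's threshold, mean inhibition of all tested compounds on the plate plus 3 SD, cut at about 37% in these data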
Target sequence (O43613 whole entry, looked up): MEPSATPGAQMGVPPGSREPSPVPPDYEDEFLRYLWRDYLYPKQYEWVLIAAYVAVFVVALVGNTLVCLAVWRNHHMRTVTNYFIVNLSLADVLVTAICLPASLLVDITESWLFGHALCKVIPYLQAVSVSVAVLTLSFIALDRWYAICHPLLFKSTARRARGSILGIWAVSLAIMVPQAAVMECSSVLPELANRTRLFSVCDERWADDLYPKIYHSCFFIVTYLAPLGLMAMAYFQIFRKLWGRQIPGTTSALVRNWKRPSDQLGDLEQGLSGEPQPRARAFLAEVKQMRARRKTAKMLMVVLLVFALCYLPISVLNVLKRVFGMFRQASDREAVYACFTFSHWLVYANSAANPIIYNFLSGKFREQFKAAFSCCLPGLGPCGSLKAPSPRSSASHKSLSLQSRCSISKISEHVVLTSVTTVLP
OX1R antag-2 = OX1R (human) antagonism. 1.8% of 330,000 active. O43613. inhibition, % at 6.6 µM. OX1R-expressing cells, FRET antagonist read-out; in the data active = inhibition mostly above about 38%, no sharp cut-off; inactive = mostly below about 40%
Of the large screens only hits and unclear results are named; the others gave an inactive call. A selection: hits, their analogues and other compounds. The true share with any hit is near 4.5%.

CS(=O)(=O)N1CCN(c2ccccc2NC(=S)NC(=O)c2ccccc2[N+](=O)[O-])CC1	TAAR1 antagonist 54
C=CCn1c(O)c(N=NC(=O)CNC(=O)c2ccncc2)c2ccccc21	OX1R antag-2 67
Cn1nc(SCc2ccccc2)c(=O)[nH]c1=O	none (no result: GPR7 antag, CHO parental Ca, OX1R antag-1, OX1R antag-2)
Cc1csc(NC(=O)C2=NN(c3ccccc3)C(=O)CC2)n1	none
NS(=O)(=O)c1ccc(CCNC(=O)CCCCCn2c(=S)[nH]c3ccc(Br)cc3c2=O)cc1	GPR7 antag 17.1, TAAR1 antagonist 60.0
COC(=O)c1cc(NC(=O)CN(c2ccc(OC)cc2)S(=O)(=O)c2ccc(F)cc2)ccc1Cl	TAAR1 antagonist 53 (no result: CHO parental Ca, OX1R antag-1, OX1R antag-2)
O=C(Nc1ccccc1)c1ccccc1OCC(O)CN1C(=O)c2ccccc2S1(=O)=O (centres undefined)	TAAR1 antagonist 65
CCOc1ncccc1C(=O)Nc1ccc2c(C)cc(=O)oc2c1	none
C[C@H](NC(=O)c1ccccc1)C(=O)OCC(=O)Nc1ccc2c(c1)OCO2	TAAR1 antagonist 49 (no result: GPR7 antag)
COc1ccccc1CCNC(=O)C(=O)NCC1OCCN1S(=O)(=O)c1cc(F)ccc1F (centres undefined)	TAAR1 agonist 38
Cc1ccc(O)c(C(=O)c2cc(C#N)c(=O)n(-c3c(C)n(C)n(-c4ccccc4)c3=O)c2)c1	none
CCN1/C(=C/c2ccc3cc(C)ccc3[n+]2CC)Sc2ccc3sccc3c21	CHO parental Ca 48 (no result: GPR7 antag, TAAR1 agonist, TAAR1 antagonist)
CN(C)c1ccc(NC(=O)/C=C/c2c(Cl)cccc2Cl)cc1	OX1R antag-2 71.7
O=c1[nH]cnc2nn(-c3ccccc3)nc12	none
O=C(COc1ncnc2scc(-c3ccccc3)c12)NC1CCCc2ccccc21 (centres undefined)	OX1R antag-2 72.7
CCOC(=O)c1nn(-c2ccc(C)c(C)c2)c(=O)c(C#N)c1C	OX1R antag-2 44
O=C(OCC(=O)N1CCCC1=O)c1cccc([N+](=O)[O-])c1	OX1R antag-2 48
O=C(O)c1ccc(Sc2nnc3ccccn23)c([N+](=O)[O-])c1	OX1R antag-2 71.9
Cc1ccc(NC(=O)CSc2ccc(C(N)=O)cc2[N+](=O)[O-])cc1C	CHO parental Ca 33
CC(=O)c1cccc(NC(=O)c2ccc3ccccc3c2)c1	none
CCN1C[C@@H]2[C@@H]3C(=O)N(C)C(=O)[C@@H]3[C@](Cc3ccccc3)(C1=O)N2C(=O)c1ccc(Cl)cc1	none (no result: GPR7 antag, CHO parental Ca, OX1R antag-1, OX1R antag-2)
CC1CCCC(NC(=O)COC(=O)COc2cccc(F)c2)C1C (centres undefined)	none (no result: GPR7 antag)
CN(C)CCOC(C1CCCCC1)C1CCCCC1	GPR7 antag 34
CCCNC(=O)C1(C)CCCN(C(=O)c2ccc(OC(F)F)cc2)C1 (centres undefined)	none (no result: GPR7 antag, CHO parental Ca, OX1R antag-1, OX1R antag-2)
C[C@H](CO)N1C[C@H](C)[C@H](CN(C)S(=O)(=O)c2ccc(C#N)cc2)OCc2cnnn2CCCC1=O	none (no result: GPR7 antag, CHO parental Ca, OX1R antag-1, OX1R antag-2)
CCOc1ccccc1-c1cncc(NC)n1	none (no result: GPR7 antag, CHO parental Ca, OX1R antag-1, OX1R antag-2)
Cc1ccc(Nc2ccc(NCc3ccccc3)nn2)cc1C	none
COc1cc(/C=N/NC(=O)c2ccc(C)nc2)cc([N+](=O)[O-])c1O	OX1R antag-2 43
CSCCC(NC(=O)COc1ccccc1)C(=O)N(C)Cc1ccc(SC)cc1 (centres undefined)	TAAR1 antagonist 52 (no result: GPR7 antag)
O=C(Nc1ccc(O)cc1)/C(=C\C=C\c1ccccc1)NC(=O)c1ccccc1	TAAR1 antagonist 49.6
Cc1cc(C)cc(NC(=O)c2ccc(CSc3nnnn3C)cc2)c1	TAAR1 antagonist 66, OX1R antag-2 49
C[C@H](CO)N1C[C@H](C)[C@H](CN(C)Cc2ccncc2)Oc2ccc(NC(=O)Nc3ccc(C(F)(F)F)cc3)cc2CC1=O	none (no result: GPR7 antag)
